Experimental data from ChEMBL document CHEMBL1268883, “Plasma-mediated release of morphine from synthesized prodrugs” (Bioorg Med Chem Lett, 2010).

Assays:
[1] = Induction of morphine release at 37.5 nmol in presence of 50% mouse plasma assessed as disappearance of compound peak during 5 to 10 mins at 250 uM; assay type: cell-free; conditions: read-out: Activity
How it was run: (§1)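 PDA (250 µM) incubated with 50% plasma in PBS at 37 °C. Aliquots were withdrawn at intervals, quenched with 2 vol ice-cold 10% DMSO/acetonitrile and centrifuged. The supernatant was analysed by UPLC, following the PDA peak (4.3–4.4 min) and the morphine peak. Morphine was calculated from a morphine standard curve.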

[2] = Induction of morphine release at 37.5 nmol in presence of 50% human plasma assessed as disappearance of compound peak during 5 to 10 mins at 250 uM; assay type: cell-free; conditions: read-out: Activity; how it was run: as §1
[3] = Induction of morphine release at 37.5 nmol in presence of 50% rat plasma assessed as disappearance of compound peak during 5 to 10 mins at 250 uM; assay type: cell-free; conditions: read-out: Activity; how it was run: as §1
[4] = Induction of morphine release at 37.5 nmol in presence of 50% guinea pig plasma assessed as disappearance of compound peak during 5 to 10 mins at 250 uM; assay type: cell-free, Cavia porcellus; conditions: read-out: Activity; how it was run: as §1
[5] = Stability in PBS solution up to 24 hrs; assay type: physicochemical; conditions: buffer
How it was run: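 PDA incubated in PBS under the plasma-incubation conditions for up to 24 h, then analysed by UPLC.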

SK-N-SH = test: Induction of morphine release in human SK-N-SH cells assessed as morphine induced inhibition of forskolin-induced cAMP production ny chemiluminescent assay; assay type: cell-based
How it was run: (§2)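 PDA (0.8 mM) was preincubated 24 h with PBS or 50% human plasma. SK-N-SH cells were switched to serum-free medium, exposed to the solutions (equivalent to 5 µM prodrug) for 15 min, then given 5 µM forskolin or vehicle for 15 min. Cells were rinsed and lysed, and cAMP was measured by chemiluminescent assay against a cAMP standard curve.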

[6] = Induction of morphine release in PBS solution assessed as morphine induced inhibition of forskolin-induced cAMP production ny chemiluminescent assay; assay type: physicochemical; conditions: buffer; how it was run: as §2
[7] = Induction of morphine release at 37.5 nmol in presence of HSA assessed as morphine level per mg of protein by UPLC; conditions: human
[8] = Induction of morphine release at 37.5 nmol in presence of butyryl choline esterase assessed as morphine level per mg of protein by UPLC; conditions: isolated protein
[9] = Induction of morphine release at 37.5 nmol in presence of guinea pig plasma assessed as morphine level per ml plasma by UPLC; assay type: cell-free, Cavia porcellus
How it was run: (§3)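 Rates were taken from the linear 0–15 min time points. The mix held 37.5 nmol PDB initial and 150 µl plasma or enzyme sample (BCE 0.5 U/ml, HSA 25 mg/ml) in 300 µl total at 37 °C. After ANDM deproteinisation, morphine was measured by UPLC. Rates are expressed per ml of plasma or of enzyme sample at its human-plasma level.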

Plasma [10] = test: Induction of morphine release at 37.5 nmol in presence of human plasma assessed as morphine level per ml plasma by UPLC; assay type: cell-free; how it was run: as §3
Plasma [11] = test: Induction of morphine release at 37.5 nmol in presence of rat plasma assessed as morphine level per ml plasma by UPLC; assay type: cell-free; how it was run: as §3
Plasma [12] = test: Induction of morphine release at 37.5 nmol in presence of mouse plasma assessed as morphine level per ml plasma by UPLC; assay type: cell-free; how it was run: as §3
[13] = Induction of morphine release at 37.5 nmol in presence of 25 mg/ml HSA assessed as morphine level after 15 mins by UPLC; conditions: human, 0.25 h
How it was run: (§4)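 PDB (37.5 nmol initial) incubated at 37 °C in 300 µl total with 150 µl sample: purified human serum BCE (0.5 U/ml) or HSA (25 mg/ml), both equivalent to 50% of serum levels, or 50% human plasma in PBS. Aliquots taken over time, mixed with 2 vol ice-cold 10% DMSO in acetonitrile, centrifuged. Supernatant run on UPLC. Morphine quantified from morphine standard curve (1.6–1.75 min peak area).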

[14] = Induction of morphine release at 37.5 nmol in presence of 25 mg/ml HSA assessed as morphine level after 2 to 6 hrs by UPLC; conditions: human; how it was run: as §4
[15] = Induction of morphine release at 37.5 nmol in presence of 0.5 U/ml butyryl choline esterase assessed as morphine level after 15 mins by UPLC; assay type: physicochemical; conditions: isolated protein, 0.25 h; how it was run: as §4
[16] = Induction of morphine release at 37.5 nmol in presence of 0.5 U/ml butyryl choline esterase assessed as morphine level after 3 to 6 hrs by UPLC; assay type: physicochemical; conditions: isolated protein; how it was run: as §4
Plasma [17] = test: Induction of morphine release at 37.5 nmol in presence of 50% human plasma after 15 mins by UPLC; assay type: cell-free; conditions: 0.25 h; how it was run: as §4
Plasma [18] = test: Induction of morphine release at 37.5 nmol in presence of 50% human plasma after 6 hrs by UPLC; assay type: cell-free; how it was run: as §4

Row | Structure (SMILES) | metabolised at 250 µM [1] [%] | metabolised at 250 µM [2] [%] | metabolised at 250 µM [3] [%] | metabolised at 250 µM [4] [%] | Stability [5] | Activity (SK-N-SH) | Activity [6] | Activity [7] [nmol/min] | Activity [8] [nmol/min] | Activity [9] [nmol/min] | Activity (Plasma [10]) [nmol/min] | Activity (Plasma [11]) [nmol/min] | Activity (Plasma [12]) [nmol/min] | Activity [13] [%] | Activity [14] [%] | Activity [15] [%] | Activity [16] [%] | Activity (Plasma [17]) [%] | Activity (Plasma [18]) [%]
1 | CN1CC[C@]23c4c5ccc(OC(=O)CCC(=O)OC(C)(C)C)c4O[C@H]2[C@@H](O)C=C[C@H]3[C@H]1C5 | > 90 | > 90 | > 90 | > 90 | Stable | Active | Not Active |  |  |  |  |  |  |  |  |  |  |  | 
2 | CN1CC[C@]23c4c5ccc(OC(=O)c6ccc(OCC(=O)NCCOCCOCCNC(=O)OC(C)(C)C)cc6)c4O[C@H]2[C@@H](O)C=C[C@H]3[C@H]1C5 |  |  |  |  |  |  |  | 0.3 | 0.8 | 2.9 | 1.1 | 4.2 | 20.9 | 1 | 2 | 2.5 | 4 | 4 | 20
